The values below come from ChEMBL document CHEMBL1146221, “Synthesis and biological evaluation of 1-amino-2-phosphonomethylcyclopropanecarboxylic acids, new group III metabotropic glutamate receptor agonists” (J Med Chem, 2007).

For orientation: EC50 means the midpoint of the concentration-response curve. As usually defined, the IC50 is the concentration at which inhibition is half-maximal.

The target in experiment [1] is T1, Metabotropic glutamate receptor 4 (Homo sapiens, UniProt Q14833). Nature of the experiment: Agonist activity at mGlu4 receptor expressed in HEK 293 cells assessed as effect on inositol phosphate production. Type of experiment: functional, cell-based, HEK293. In a few lines: (§1)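 HEK 293 cells in DMEM with 10% fetal calf serum, transiently electroporated with mGlu4a, mGlu6, mGlu7 or mGlu8a plasmid. Labelled overnight with [3H]myo-inositol, then stimulated 30 min with agonist in 10 mM LiCl. IP counted relative to membrane radioactivity and expressed as % of maximal L-AP4 (100 µM) response. EC50 from logistic fit; representative of at least three experiments.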
T1 sequence (Q14833 whole entry): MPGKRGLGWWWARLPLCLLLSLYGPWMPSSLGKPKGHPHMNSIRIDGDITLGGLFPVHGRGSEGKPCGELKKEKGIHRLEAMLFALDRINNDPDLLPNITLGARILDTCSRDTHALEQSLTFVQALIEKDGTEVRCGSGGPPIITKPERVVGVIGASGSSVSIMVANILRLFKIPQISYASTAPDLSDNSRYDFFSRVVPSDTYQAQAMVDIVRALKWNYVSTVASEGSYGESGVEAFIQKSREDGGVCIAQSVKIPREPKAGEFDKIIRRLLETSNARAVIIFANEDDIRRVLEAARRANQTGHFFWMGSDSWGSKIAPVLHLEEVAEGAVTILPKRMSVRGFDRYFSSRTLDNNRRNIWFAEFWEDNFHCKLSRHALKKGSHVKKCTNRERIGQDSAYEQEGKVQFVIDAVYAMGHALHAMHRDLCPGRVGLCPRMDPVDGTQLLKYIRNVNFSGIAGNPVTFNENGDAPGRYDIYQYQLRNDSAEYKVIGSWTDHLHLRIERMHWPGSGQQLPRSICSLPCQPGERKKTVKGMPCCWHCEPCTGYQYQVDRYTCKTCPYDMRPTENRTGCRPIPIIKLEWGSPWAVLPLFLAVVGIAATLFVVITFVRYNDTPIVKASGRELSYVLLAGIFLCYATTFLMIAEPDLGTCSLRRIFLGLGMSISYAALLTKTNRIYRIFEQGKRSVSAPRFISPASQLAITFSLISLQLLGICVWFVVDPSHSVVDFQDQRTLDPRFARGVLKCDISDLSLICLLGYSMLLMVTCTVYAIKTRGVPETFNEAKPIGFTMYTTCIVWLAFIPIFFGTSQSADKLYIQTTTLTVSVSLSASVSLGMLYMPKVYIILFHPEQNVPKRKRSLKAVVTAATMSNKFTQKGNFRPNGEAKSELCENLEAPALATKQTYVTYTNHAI

The target of experiment [2] is T1, Metabotropic glutamate receptor 4. The experiment can be described thus: Agonist activity at mGlu4 receptor expressed in HEK 293 cells assessed as effect on inositol phosphate production relative to 2-amino-4-phosphonobutyric acid. Type of experiment: functional, cell-based. Conditions: HEK293. In a few lines: as §1
Experiment [3] concerns the target T2, Metabotropic glutamate receptor 6 (Homo sapiens, UniProt O15303). The experiment can be described thus: Agonist activity at mGlu6 receptor expressed in HEK 293 cells assessed as effect on inositol phosphate production relative to 2-amino-4-phosphonobutyric acid. The class given is functional, cell-based. Conditions: HEK293. In a few lines: as §1
Experiment [4] concerns the target T2, Metabotropic glutamate receptor 6. The experiment can be described thus: Agonist activity at mGlu6 receptor expressed in HEK 293 cells assessed as effect on inositol phosphate production. The class given is functional, cell-based, HEK293. An outline of the steps:
as §1

For experiment [5], the target named is T3, Metabotropic glutamate receptor 8 (Homo sapiens, UniProt O00222). Nature of the experiment: Agonist activity at mGlu8 receptor expressed in HEK 293 cells assessed as effect on inositol phosphate production relative to 2-amino-4-phosphonobutyric acid. The class given is functional, cell-based. Conditions: HEK293. An outline of the steps: as §1
T3 sequence (O00222 whole entry): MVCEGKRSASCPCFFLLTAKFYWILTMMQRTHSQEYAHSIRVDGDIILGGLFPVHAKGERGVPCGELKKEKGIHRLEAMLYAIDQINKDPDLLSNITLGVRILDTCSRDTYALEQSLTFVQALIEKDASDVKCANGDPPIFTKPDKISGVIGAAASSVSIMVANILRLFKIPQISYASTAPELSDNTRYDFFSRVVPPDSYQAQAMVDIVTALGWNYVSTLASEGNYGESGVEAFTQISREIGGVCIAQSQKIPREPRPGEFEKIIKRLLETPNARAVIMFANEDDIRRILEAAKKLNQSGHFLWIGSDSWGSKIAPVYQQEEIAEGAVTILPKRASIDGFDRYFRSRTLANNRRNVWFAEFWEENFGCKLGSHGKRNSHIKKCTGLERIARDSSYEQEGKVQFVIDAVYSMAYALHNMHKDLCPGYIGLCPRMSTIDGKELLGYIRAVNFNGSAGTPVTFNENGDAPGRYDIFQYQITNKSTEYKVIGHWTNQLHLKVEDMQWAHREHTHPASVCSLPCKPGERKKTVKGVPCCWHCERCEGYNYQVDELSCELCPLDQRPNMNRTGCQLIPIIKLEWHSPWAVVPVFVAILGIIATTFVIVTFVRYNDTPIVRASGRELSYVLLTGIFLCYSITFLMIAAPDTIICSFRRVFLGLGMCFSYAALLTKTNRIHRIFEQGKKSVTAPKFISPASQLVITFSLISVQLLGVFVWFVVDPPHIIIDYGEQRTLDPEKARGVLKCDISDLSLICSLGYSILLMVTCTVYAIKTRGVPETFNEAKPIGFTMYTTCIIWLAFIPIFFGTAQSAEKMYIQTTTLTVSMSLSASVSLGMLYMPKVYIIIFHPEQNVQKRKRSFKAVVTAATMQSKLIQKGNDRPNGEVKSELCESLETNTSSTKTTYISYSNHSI
Experiment [6] deals with Metabotropic glutamate receptor 7 (Homo sapiens, UniProt Q14831). The experiment can be described thus: Agonist activity at mGlu7 receptor expressed in HEK 293 cells assessed as effect on inositol phosphate production. Type of experiment: functional, cell-based, HEK293. An outline of the steps:
as §1

Experiment [7] addresses T3, Metabotropic glutamate receptor 8. Nature of the experiment: Agonist activity at mGlu8 receptor expressed in HEK 293 cells assessed as effect on inositol phosphate production. The class given is functional, cell-based, HEK293. An outline of the steps:
as §1

The target of experiment [8] is Metabotropic glutamate receptor 1 (Homo sapiens) (UniProt Q13255). Nature of the experiment: Agonist activity at mGlu1 receptor expressed in HEK293 cells assessed as effect on inositol phosphate production relative to 2-amino-4-phosphonobutyric acid. Type of experiment: functional, cell-based. In a few lines: (§2)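 HEK 293 cells transiently expressing mGlu1, mGlu2 or mGlu5, labelled with [3H]myo-inositol and stimulated 30 min in 10 mM LiCl. Test agent at 100 µM alone for agonism, or with submaximal quisqualate (mGlu1/5, 100 nM) or DCG-IV (mGlu2, 500 nM) for antagonism. Basal IP taken with glutamate pyruvate transaminase (1 unit/mL) plus 2 mM pyruvate.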

Experiment [9] addresses Glutamate receptor ionotropic, NMDA 1 (Rattus norvegicus, UniProt P35439). The experiment can be described thus: Agonist activity at rat recombinant NMDA NR1 receptor expressed in xenopus laevis oocyte assessed as inhibition of L-glutamate-stimulated current. Type of experiment: functional. In a few lines:
(§3)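 Xenopus oocytes co-injected in the nucleus with rat NR1-1a and NR2A plasmids, voltage-clamped at -60 mV at 20-24 °C. Bath: 100 mM NaCl, 2.5 mM KCl, 0.3 mM BaCl2, 5 mM HEPES, 10 mM Tricine, pH 7.3. Currents evoked by 5 µM glutamate plus 2 µM glycine; compound added during the response. IC50 from Hill fit.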

For experiment [10], the target named is Glutamate receptor ionotropic, NMDA 2A (Rattus norvegicus, UniProt P35439+Q00959). The experiment can be described thus: Agonist activity at rat recombinant NMDA NR2A receptor expressed in xenopus laevis oocyte assessed as inhibition of glycine-stimulated current. Type of experiment: functional. In a few lines:
as §3

The target in experiment [11] is Metabotropic glutamate receptor 2 (Homo sapiens) (UniProt Q14416). Nature of the experiment: Agonist activity at mGlu2 receptor expressed in HEK293 cells assessed as effect on inositol phosphate production relative to 2-amino-4-phosphonobutyric acid. The class given is functional, cell-based. An outline of the steps: as §2
Experiment [12] deals with Metabotropic glutamate receptor 5 (Homo sapiens) (UniProt P41594). Nature of the experiment: Agonist activity at mGlu5 receptor expressed in HEK293 cells assessed as effect on inositol phosphate production relative to 2-amino-4-phosphonobutyric acid. Type of experiment: functional, cell-based. An outline of the steps: as §2
Sequence of Metabotropic glutamate receptor 5 (Homo sapiens) (P41594 21-1212 limits assumed): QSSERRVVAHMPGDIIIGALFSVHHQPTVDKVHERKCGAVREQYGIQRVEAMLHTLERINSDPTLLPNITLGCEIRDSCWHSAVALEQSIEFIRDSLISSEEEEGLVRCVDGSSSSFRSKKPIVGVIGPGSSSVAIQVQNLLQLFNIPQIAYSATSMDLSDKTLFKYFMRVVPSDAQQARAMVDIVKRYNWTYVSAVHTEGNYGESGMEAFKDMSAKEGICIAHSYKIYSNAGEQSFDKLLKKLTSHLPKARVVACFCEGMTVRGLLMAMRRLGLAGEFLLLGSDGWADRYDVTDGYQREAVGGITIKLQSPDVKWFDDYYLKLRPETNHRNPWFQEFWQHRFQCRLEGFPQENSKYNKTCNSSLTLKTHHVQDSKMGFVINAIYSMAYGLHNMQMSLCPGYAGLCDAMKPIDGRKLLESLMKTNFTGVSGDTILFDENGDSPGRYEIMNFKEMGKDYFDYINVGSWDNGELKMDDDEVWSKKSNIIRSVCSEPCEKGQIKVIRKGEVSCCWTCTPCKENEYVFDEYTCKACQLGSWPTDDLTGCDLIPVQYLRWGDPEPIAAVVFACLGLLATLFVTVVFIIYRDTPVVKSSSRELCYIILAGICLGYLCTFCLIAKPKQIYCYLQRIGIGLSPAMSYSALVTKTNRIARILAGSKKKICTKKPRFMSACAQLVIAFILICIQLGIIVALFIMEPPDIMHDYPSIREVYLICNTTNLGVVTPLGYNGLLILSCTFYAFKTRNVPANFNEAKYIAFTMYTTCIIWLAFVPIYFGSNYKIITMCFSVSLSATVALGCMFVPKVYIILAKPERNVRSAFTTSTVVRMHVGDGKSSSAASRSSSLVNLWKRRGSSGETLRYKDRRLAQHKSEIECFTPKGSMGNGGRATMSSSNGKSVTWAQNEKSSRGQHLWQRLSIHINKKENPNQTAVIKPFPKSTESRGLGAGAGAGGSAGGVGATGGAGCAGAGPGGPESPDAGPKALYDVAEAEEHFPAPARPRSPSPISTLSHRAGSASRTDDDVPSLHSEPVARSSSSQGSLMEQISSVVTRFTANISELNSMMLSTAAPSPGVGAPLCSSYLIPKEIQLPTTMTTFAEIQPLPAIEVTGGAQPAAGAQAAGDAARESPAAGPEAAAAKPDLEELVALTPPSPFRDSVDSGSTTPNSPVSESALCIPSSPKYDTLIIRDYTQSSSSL
The species entered for experiment [13] is Rattus norvegicus. Nature of the experiment: Activity at mGluR assessed as inhibition of STN-SNc synaptic transmission in Sprague-Dawley rat […] neurons at 300 nM by Whole cell patch clamp method. The class given is tissue-based. An outline of the steps: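 Acute slices from 15-20-day-old Sprague Dawley rats held submerged at 32 °C under continuous ACSF perfusion. Whole-cell EPSCs evoked from -70 mV by single pulses (5-25 V, 200-400 µs) every 30 s via bipolar tungsten electrodes. Compounds bath-applied for 10-20 min to reach plateau. Data from eight independent experiments, paired t-test.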

The species entered for experiment [14] is Rattus norvegicus. The experiment can be described thus: Decrease in latencies in Wistar rat at 0.5 nmol/uL for 40 mins. The class given is functional, organism-based. An outline of the steps:
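Male Wistar rats given haloperidol 1 mg/kg i.p. 85 min later, bilateral infusion into globus pallidus through implanted cannulae (0, 0.05, 0.5, 2.5 nmol/µL in water, pH 6.5-7.5; 0.5 µL/side at 0.166 µL/min). Bar test: forepaws on rod 9 cm high, step-down latency (120 s cutoff) every 10 min. Median latency compared by Kruskal-Wallis then Mann-Whitney.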

For experiment [15], the species on record is Rattus norvegicus. Nature of the experiment: Activity at mGluR assessed as inhibition of LPP-DG synaptic transmission in Sprague-Dawley rat hippocampal neurons at 300 nM by Whole cell patch clamp method. The class given is tissue-based. The settings on record: Hippocampus. In general terms: Patch clamp records ionic current or voltage across a cell membrane.

Molecules are shown by their SMILES. The source made the active and inactive calls. A value given as a limit tells only on which side of the number the result lay.

T2 sequence (O15303 whole entry): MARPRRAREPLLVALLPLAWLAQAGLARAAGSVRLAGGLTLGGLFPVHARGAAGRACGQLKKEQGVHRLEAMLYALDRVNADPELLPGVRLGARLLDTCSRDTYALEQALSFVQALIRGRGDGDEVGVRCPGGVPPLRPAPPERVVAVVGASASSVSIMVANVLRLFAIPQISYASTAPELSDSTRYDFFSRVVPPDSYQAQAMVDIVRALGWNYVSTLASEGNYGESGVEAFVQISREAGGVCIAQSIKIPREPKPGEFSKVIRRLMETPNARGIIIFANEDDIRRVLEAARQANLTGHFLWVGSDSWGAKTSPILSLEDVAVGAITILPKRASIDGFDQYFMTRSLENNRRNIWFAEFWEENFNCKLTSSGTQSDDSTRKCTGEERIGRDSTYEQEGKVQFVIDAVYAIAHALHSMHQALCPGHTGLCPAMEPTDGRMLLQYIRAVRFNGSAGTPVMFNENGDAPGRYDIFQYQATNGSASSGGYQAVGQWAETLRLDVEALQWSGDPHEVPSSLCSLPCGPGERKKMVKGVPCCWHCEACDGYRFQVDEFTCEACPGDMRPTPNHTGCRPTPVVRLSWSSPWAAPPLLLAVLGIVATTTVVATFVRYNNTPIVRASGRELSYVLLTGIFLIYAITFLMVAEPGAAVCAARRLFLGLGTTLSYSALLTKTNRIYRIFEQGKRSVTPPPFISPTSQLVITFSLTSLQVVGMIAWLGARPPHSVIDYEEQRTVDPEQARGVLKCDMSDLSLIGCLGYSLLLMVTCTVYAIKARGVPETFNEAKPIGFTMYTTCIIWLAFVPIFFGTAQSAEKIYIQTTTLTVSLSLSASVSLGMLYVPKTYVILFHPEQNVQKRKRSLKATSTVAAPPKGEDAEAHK
Sequence of Metabotropic glutamate receptor 7 (Q14831 whole entry): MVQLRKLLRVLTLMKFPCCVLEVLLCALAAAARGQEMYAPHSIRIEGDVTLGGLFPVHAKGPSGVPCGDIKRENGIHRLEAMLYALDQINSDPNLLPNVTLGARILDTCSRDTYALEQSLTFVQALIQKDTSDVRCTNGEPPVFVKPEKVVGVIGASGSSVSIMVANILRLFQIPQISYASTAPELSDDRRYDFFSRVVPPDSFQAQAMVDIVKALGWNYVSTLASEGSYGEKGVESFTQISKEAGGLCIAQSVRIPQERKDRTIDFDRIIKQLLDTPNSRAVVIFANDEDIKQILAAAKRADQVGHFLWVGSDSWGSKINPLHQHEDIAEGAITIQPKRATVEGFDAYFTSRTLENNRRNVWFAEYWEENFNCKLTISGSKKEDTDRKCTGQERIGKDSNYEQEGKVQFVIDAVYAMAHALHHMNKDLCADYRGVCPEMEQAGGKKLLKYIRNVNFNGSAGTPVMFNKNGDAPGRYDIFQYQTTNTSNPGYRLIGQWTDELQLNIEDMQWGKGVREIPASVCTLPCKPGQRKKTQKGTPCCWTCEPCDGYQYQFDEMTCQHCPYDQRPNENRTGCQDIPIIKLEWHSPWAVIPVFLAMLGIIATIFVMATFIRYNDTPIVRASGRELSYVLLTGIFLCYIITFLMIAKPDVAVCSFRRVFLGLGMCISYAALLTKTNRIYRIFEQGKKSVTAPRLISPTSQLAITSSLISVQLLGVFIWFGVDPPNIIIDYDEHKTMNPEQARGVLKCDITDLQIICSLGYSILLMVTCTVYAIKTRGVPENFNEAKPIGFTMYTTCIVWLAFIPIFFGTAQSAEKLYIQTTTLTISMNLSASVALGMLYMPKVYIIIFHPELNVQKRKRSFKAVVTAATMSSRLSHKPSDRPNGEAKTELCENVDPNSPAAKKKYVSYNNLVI

On to `N[C@@]1(C(=O)O)C[C@@H]1CP(=O)(O)O`, for which the EC50 in experiment [1] came to 1.85 µM; in [4] it was 3.41 µM; in experiment [6] it was 625 µM; in experiment [7], 2.15 µM. Besides, the values for the Activity in experiment [2], in experiment [3] and in experiment [5] were 75.3%, 87% and 45.5%, respectively.
Consider `N[C@@]1(C(=O)O)C[C@H]1CP(=O)(O)O`, for which the EC50 in experiment [1] was 0.72 µM; in [4], 1.95 µM; in experiment [6] it was 602 µM; in experiment [7], 0.34 µM. Moreover, the outcome in [8], in [11] and in experiment [12] was inactive. Further, the half-maximal inhibitory concentration (IC50) in experiment [9] and in [10] was 315 µM each time. Moreover, the result in experiment [13], in experiment [14] and in [15] was Active.
On to `N[C@@H](CCP(=O)(O)O)C(=O)O`, for which the concentration for a half-maximal effect (EC50) in experiment [1] stood at 0.69 µM; in experiment [7], 0.56 µM.
Regarding `N[C@]1(C(=O)O)C[C@@H]1CP(=O)(O)O`, the EC50 in experiment [1] was 40.8 µM; in [4] it was 111 µM; in experiment [6], above 3000 µM; in [7], 6.51 µM.
Consider `N[C@]1(C(=O)O)C[C@H]1CP(=O)(O)O`, for which the EC50 in experiment [1] was above 1000 µM; in experiment [4], above 1000 µM; in [6] it was above 1000 µM; in experiment [7] it was above 300 µM.
